Assay [1] relates to Vero. Nature of the assay: Compound was tested for antiviral activity against Herpes Simplex virus Type-1(HFEM) in vero cells. In kind it is functional, cell-based. The note with it: Chlorocebus sabaeus. A digest of the protocol:
(§1)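 Plaque reduction in Vero cell monolayers infected with about 50 PFU of HSV-1 or HSV-2. A concentration range of compound was included in an agarose overlay and kept present throughout. Plaques were counted 3 days post-infection. IC50 is the concentration giving a plaque count 50% of untreated controls. Stocks were 10 mg/mL in Me2SO, diluted in test medium.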

Assay [2] deals with Vero. Nature of the assay: Compound was tested for antiviral activity against Herpes Simplex virus Type-2(MS) in vero cells. As to conditions: Chlorocebus sabaeus. In kind it is functional, cell-based. A digest of the protocol: as §1
Assay [3] concerns MRC5. Description: Compound was tested for antiviral activity against Herpes Simplex virus Type-1(HFEM) in human lung fibroblasts (MRC-5). In kind it is functional. The essentials: (§2)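 Virus yield reduction in MRC-5 cells infected at a multiplicity of about 1 PFU/cell. A concentration range of compound was added in culture medium after virus adsorption and kept present throughout. Supernatants were harvested 24 h post-infection and titrated on Vero cells. IC90 is the concentration reducing infectious yield by 90% versus untreated controls.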

Assay [4] deals with MRC5. Nature of the assay: Compound was tested for antiviral activity against Herpes Simplexin human lung fibroblasts (MRC-5)in vero cells. In kind it is functional.
Assay [5] deals with MRC5. Description: Compound was tested for antiviral activity against Herpes Simplex virus Type-1(18189) in human lung fibroblasts (MRC-5). In kind it is functional. The essentials:
as §2

In assay [6] the test system is MRC5. Nature of the assay: Compound was tested for antiviral activity against Herpes Simplex virus Type-2(20605) in human lung fibroblasts (MRC-5). In kind it is functional. A digest of the protocol:
as §2

In assay [7] the test system is MRC5. Nature of the assay: Compound was tested for antiviral activity against Herpes Simplex virus Type-2(MS) in human lung fibroblasts (MRC-5). In kind it is functional. The essentials:
as §2

Assay [8] deals with MRC5. Nature of the assay: Compound was tested for antiviral activity against Herpes Simplex virus Type-1(19407) in human lung fibroblasts (MRC-5). In kind it is functional. The essentials:
as §2

Assay [9] concerns MRC5. Description: Compound was tested for antiviral activity against Herpes Simplex virus Type-2(21929) in human lung fibroblasts (MRC-5). In kind it is functional. The essentials: as §2
Assay [10] deals with MRC5. Nature of the assay: Compound was tested for antiviral activity against Herpes Simplex virus Type-1(20132) in human lung fibroblasts (MRC-5). In kind it is functional. A digest of the protocol: as §2
The subject of assay [11] is MRC5. Nature of the assay: compound was tested for antiviral activity against Herpes Simplex virus Type-1(HFEM) in human lung fibroblasts (MRC-5). In kind it is functional. A digest of the protocol:
as §2

In assay [12] the test system is MRC5. Nature of the assay: compound was tested for antiviral activity against Herpes Simplex virus Type-1(18189) in human lung fibroblasts (MRC-5). In kind it is functional. The essentials: as §2
Assay [13] has as its system MRC5. Nature of the assay: compound was tested for antiviral activity against Herpes Simplex virus Type-2(MS) in human lung fibroblasts (MRC-5). In kind it is functional. The essentials: as §2
In assay [14] the test system is MRC5. Description: compound was tested for antiviral activity against Herpes Simplex virus Type-1(19407) in human lung fibroblasts (MRC-5). In kind it is functional. A digest of the protocol: as §2
Assay [15] has as its system MRC5. Description: compound was tested for antiviral activity against Herpes Simplex virus Type-2(21929) in human lung fibroblasts (MRC-5). In kind it is functional. The essentials:
as §2

Assay [16] relates to MRC5. Description: compound was tested for antiviral activity against Herpes Simplex virus Type-2(17409) in human lung fibroblasts (MRC-5). In kind it is functional. A digest of the protocol:
as §2

Assay [17] deals with MRC5. Description: compound was tested for antiviral activity against Herpes Simplex virus Type-1(20132) in human lung fibroblasts (MRC-5). In kind it is functional. The essentials: as §2
Assay [18] relates to MRC5. Nature of the assay: compound was tested for antiviral activity against Herpes Simplex virus Type-2(20605) in human lung fibroblasts (MRC-5). In kind it is functional. The essentials:
as §2

As to `CCCCCOC(=O)CC(CO)CCn1cnc2c(O)nc(N)nc21` (configuration not stated), the values for the IC50 in the assay on Vero [1] and with Vero [2] were 6 µM and 15 µM, respectively.

For `COc1nc(N)nc2c1ncn2CCC(CO)CO`, the IC50 – broadly, the concentration needed to halve the response being measured – was above 250 µM in the assay on Vero [1] and 236 µM in the assay on Vero [2].

For `Nc1nc(O)c2ncn(CCC(CC(=O)O)CC(=O)O)c2n1`, the IC50 is 5.8 µM in the assay on Vero [1] and 10 µM in the assay with Vero [2].

Consider `COC(=O)CC(CO)CCn1cnc2c(O)nc(N)nc21` (configuration not stated), for which the half-inhibitory concentration (IC50) with Vero [1] was found to be 81 µM; in the assay on Vero [2], 31 µM.

On to `CCCCCCCCCCCCCCCOC(=O)CC(CO)CCn1cnc2c(O)nc(N)nc21` (configuration not stated), for which the IC50 with Vero [1] amounted to 33 µM; in the assay on Vero [2], 128 µM.

Take `CCCCCOC(=O)CC(CCn1cnc2c(O)nc(N)nc21)CC(=O)OCCCCC`: the IC50 in the assay on Vero [1] is 4.2 µM; in the assay with Vero [2] it was 3.6 µM.

`Nc1nc2c(ncn2COCCO)c(=O)[nH]1` [ACYCLOVIR]: the IC90 – broadly, the point of the concentration-response curve where the effect stands at 90% – is 4.8 µM in the assay with MRC5 [3]; 700 nM in the assay on MRC5 [4]; 700 nM with MRC5 [5]; 300 nM with MRC5 [6]; 1200 nM in the assay on MRC5 [7]; 1400 nM with MRC5 [8]. For the same molecule, the IC90 in the assay on MRC5 [9] and in the assay on MRC5 [10] was 900 nM throughout. For the same molecule, the IC50 in the assay on Vero [1] amounted to 3.8 µM; in the assay on Vero [2], 2.5 µM.

As for `Nc1nc(O)c2ncn(CCC(CO)CO)c2n1` [PENCICLOVIR], the IC90 in the assay on MRC5 [11] worked out at 1300 nM; with MRC5 [12], 500 nM; in the assay on MRC5 [13] it was 1100 nM; with MRC5 [14], 600 nM; in the assay with MRC5 [15] it was 900 nM; in the assay on MRC5 [16], 900 nM. Also, the IC90 was 600 nM with MRC5 [17] and 800 nM in the assay on MRC5 [18]. Moreover, the IC50 in the assay on Vero [1] and in the assay on Vero [2] was 6.4 µM throughout.

The record behind these values is ChEMBL document CHEMBL1123836, “Synthesis and antiviral activity of 9-[4-hydroxy-3-(hydroxymethyl)but-1-yl]purines” (J Med Chem, 1987).
